Data on two compounds can be found in ChEMBL document CHEMBL4219194, “Diversity-oriented synthesis of pyrazoles derivatives from flavones and isoflavones leads to the discovery of promising reversal agents of fluconazole resistance in Candida albicans” (2018).

Converted amounts (≈) assume the structure as drawn.

Assay type in all cases: functional
The subject of assay [1] is Candida albicans. As to the kind of experiment: Antifungal activity against Candida albicans SC5314 after 48 hrs by broth microdilution method. The note with it: SC5314, 48 h. A digest of the protocol: (§1)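 MIC80 read by broth microdilution, with fluconazole as the positive antifungal agent. Values are reported in µg/mL as means of three independent experiments. Strains: wild-type SC5314 and DSY654, which lacks the Cdr1 and Cdr2 efflux pumps.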
(In general: In broth dilution the organism is exposed to a series of concentrations in liquid medium.)

The test system of assay [2] is Candida albicans. As to the kind of experiment: Antifungal activity against fluconazole-resistant Candida albicans 28A after 48 hrs by broth microdilution method. The procedure, abridged: (§2)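 Clinical fluconazole-resistant isolates tested in broth microdilution with the compound alone. The endpoint is MIC80, the lowest concentration giving 80% growth inhibition, in µg/mL.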

For assay [3], the system named is Candida albicans. Put plainly: Potentiation of fluconazole-induced antifungal activity against fluconazole-resistant Candida albicans 28A after 48 hrs by broth microdilution checkerboard method. The procedure, abridged: (§3)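 Checkerboard dose-response matrix on strain 28A with gradients of fluconazole and the test compound in RPMI 1640, read after 48 h at 35 °C. MIC80 is taken alone and in combination, and FICI is calculated. Synergy is FICI ≤0.5, indifference >0.5-4, and antagonism >4.0.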

Assay [4] relates to Candida albicans. Put plainly: Synergistic antifungal activity against drug-resistant Candida albicans 28I after 48 hrs in presence of fluconazole by broth microdilution checkerboard method. A digest of the protocol: (§4)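 Broth microdilution checkerboard of fluconazole crossed with the test compound against clinical FLC-resistant isolates. MIC80 is read for each agent alone and in combination, and FICI is calculated. Synergy is FICI ≤0.5, indifference >0.5-4, and antagonism >4.0.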

The test system of assay [5] is Candida albicans. Put plainly: Synergistic antifungal activity against fluconazole-resistant Candida albicans 28A after 48 hrs in presence of fluconazole by broth microdilution checkerboard method. A digest of the protocol: as §3
The subject of assay [6] is Candida albicans. Put plainly: Potentiation of fluconazole-induced antifungal activity against drug-resistant Candida albicans 28J assessed as fluconazole MIC80 after 48 hrs by broth microdilution checkerboard method. The procedure, abridged:
as §4

Assay [7] concerns Candida albicans. Put plainly: Potentiation of fluconazole-induced antifungal activity against drug-resistant Candida albicans 28J after 48 hrs by broth microdilution checkerboard method. The procedure, abridged: as §4
The test system of assay [8] is Candida albicans. As to the kind of experiment: Antifungal activity against CDR1 and CDR2 efflux pump deficient Candida albicans DSY654 after 48 hrs by broth microdilution method. Conditions: DSY654, 48 h. A digest of the protocol: as §1
The test system of assay [9] is Candida albicans. Put plainly: Potentiation of fluconazole-induced antifungal activity against drug-resistant Candida albicans 28I after 48 hrs by broth microdilution checkerboard method. The procedure, abridged: as §4
In assay [10] the test system is Candida albicans. Put plainly: Antifungal activity against drug-resistant Candida albicans 28I after 48 hrs by broth microdilution method. A digest of the protocol: as §2
Assay [11] concerns Candida albicans. As to the kind of experiment: Synergistic antifungal activity against drug-resistant Candida albicans 28J after 48 hrs in presence of fluconazole by broth microdilution checkerboard method. A digest of the protocol:
as §4

The test system of assay [12] is Candida albicans. Put plainly: Antifungal activity against drug-resistant Candida albicans 28J after 48 hrs by broth microdilution method. A digest of the protocol: as §2
Assay [13] relates to Candida albicans. As to the kind of experiment: Potentiation of fluconazole-induced antifungal activity against drug-resistant Candida albicans 28I assessed as fluconazole MIC80 after 48 hrs by broth microdilution checkerboard method. The procedure, abridged: as §4
Assay [14] concerns Candida albicans. Put plainly: Potentiation of fluconazole-induced antifungal activity against fluconazole-resistant Candida albicans 28A assessed as fluconazole MIC80 after 48 hrs by broth microdilution checkerboard method. A digest of the protocol:
as §3

In the case of `COc1cc(O)c(-c2cc(-c3ccccc3)n[nH]2)c(OC)c1`, the MIC80 in assay [1] amounted to 8 µg/mL (≈ 27 µM); in assay [2], 32 µg/mL (≈ 108 µM); in assay [4], 8 µg/mL; in assay [5], 8 µg/mL; in assay [6] it was 0.5 µg/mL; in assay [8], 1 µg/mL (≈ 3.37 µM). Further, the MIC80 in assay [10] was 32 µg/mL (≈ 108 µM); in assay [11] it was 8 µg/mL; in assay [12], 32 µg/mL (≈ 108 µM); in assay [13] it was 0.25 µg/mL; in assay [14] it was 0.25 µg/mL. The “fractional inhibitory concentration index (FICI)” value is 0.252 in assay [3], 0.254 in assay [7] and 0.252 in assay [9].

Turning to `OC(Cn1cncn1)(Cn1cncn1)c1ccc(F)cc1F` [FLUCONAZOLE], the MIC80 in assay [1] was 2 µg/mL (≈ 6.53 µM); in assay [2], over 128 µg/mL; in assay [8] it was 0.25 µg/mL (≈ 0.816 µM); in assay [10] it was over 128 µg/mL; in [12] it was over 128 µg/mL.

By MIC80 is commonly meant an inhibitory concentration at the 80% level, which refers to growth in some studies and to a panel of isolates in others.
